Series [1] in a line: Pharmacokinetic study in healthy male subjects after oral desmopressin. The format is in vivo. The following applies: human, plasma, 0.4 mg. The method, boiled down:
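Healthy male volunteers (n=6), fasted 9 h, received a single oral 0.4 mg dose (2×0.2 mg tablets). Plasma was spun at 3200 rpm for 10 min, stored at −20±5 °C, spiked with IS, extracted and quantified by positive-ESI MRM UPLC–MS/MS (HSS T3 column, 40 °C; LLOQ 1.01 pg/mL). Non-compartmental analysis.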

The nature of series [2]: Processed sample stability. The format is physicochemical. The following applies: 45 h at 2-8 °C, UPLC-MS/MS, mean of n=6. The method, boiled down: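 Processed-sample stability was tested at LQC and HQC in human plasma, six replicates per level: autosampler 48 h, wet extract 45 h, reinjection 24 h. Extracts were analysed by UPLC–MS/MS against a 9-point calibration of 1.01–200 pg/mL. Acceptance was accuracy within ±15% and precision ≤15% RSD.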

Consider `NC(=O)CC[C@@H]1NC(=O)[C@H](Cc2ccccc2)NC(=O)[C@H](Cc2ccc(O)cc2)NC(=O)CCSSC[C@@H](C(=O)N2CCC[C@H]2C(=O)N[C@H](CCCN=C(N)N)C(=O)NCC(N)=O)NC(=O)[C@H](CC(N)=O)NC1=O` [desmopressin], for which, in series [1], the AUC(0-inf) amounted to 0.157 ± 0.051 ng·h/mL, the AUC(0-t) amounted to 0.149 ± 0.046 ng·h/mL, the highest level (Cmax) was 0.035 ± 0.0081 ng/mL and the Tmax was 1.4 ± 0.48 h. In series [1], this molecule gave a half-life of 3.48 ± 0.5 h and a level at 1.25 h of 0.0361 ng/mL. The “Accuracy/stability (%), Process (wet extract)” value in series [2] (spiked 3.05 pg/mL (LQC)) was 94.84%. In addition, the “Accuracy/stability (%), Process (wet extract)” value in series [2] (spiked 156.23 pg/mL (HQC)) is recorded as 99.20%.

As usually defined, the AUC(0-inf) is total exposure, with the tail of the curve extrapolated. By AUC(0-t) is commonly meant the area under the concentration-time curve up to a stated or last time point. The low end stands for less exposure, the high end for more exposure. One may read the Cmax as the maximum level reached in the sampled fluid or tissue. In general, Tmax refers to the time from dosing to the highest level. As a reminder, the half-life is the time in which the quantity being followed falls by half.

Source of the values: article PMC5790683 (Journal of Pharmaceutical Analysis, 2013).
